Laboratory results published in ChEMBL document CHEMBL1125728, “Dopamine autoreceptor agonists as potential antipsychotics. 2. (Aminoalkoxy)-4H-1-benzopyran-4-ones” (J Med Chem, 1991).

Key:
Dopamine receptor [1] = experiment: Compound was tested for inhibitory binding activity against Dopamine receptor in rat striatal membranes using [3H]HAL as the radioligand.; type: cell membranes, Striatum, Membrane
Method in brief: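 [3H]Haloperidol displacement from rat striatal DA receptors, run in duplicate. IC50 obtained by nonlinear regression from four to five concentrations.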

Mus musculus = experiment: Inhibition of mouse intraperitoneally.; type: functional; details: ip
Method in brief: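 Inhibition of exploratory locomotor activity, scored together with motor coordination (ataxia). ED50 generated from four to five doses, with 5–12 animals per dose.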

Rattus norvegicus [2] = experiment: Percentage of rats showing signs of stereotyped behavior at 17 mg/kg peroral dose and followed 1 hr later by 10 mg/kg sc of SKF-38393 and animals observed for 60 min postdose before being; type: functional
Method in brief: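 Part 2: oral dose given to naive rats, six per dose, followed 1 h later by SKF 38393 (10 mg/kg sc). Stereotypy (repetitive rearing, head-swaying, sniffing, licking, gnawing lasting ≥5 s) rated over 60 min. Reported as percent of rats affected.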

[3] = Compound tested for its liability for extrapyramidal side effects (EPS) in terms of no. of animals showing signs of EPS/no. of animals tested upon po administration at a dose of 80 mg/Kg; 0/3; type: functional
Rattus norvegicus [4] = experiment: Percentage of rats showing signs of stereotyped behavior at 30 mg/kg peroral dose and animals observed for 60 min postdose.; details: route oral
D(1A) dopamine receptor = D(1A) dopamine receptor (Rattus norvegicus, UniProt P18901); experiment: Compound was tested for its inhibitory effect on the binding profile in Dopamine receptor D1 using [3H]flupenthixol in rat brain.; type: tissue-based
D(1A) dopamine receptor, sequence (P18901 whole entry): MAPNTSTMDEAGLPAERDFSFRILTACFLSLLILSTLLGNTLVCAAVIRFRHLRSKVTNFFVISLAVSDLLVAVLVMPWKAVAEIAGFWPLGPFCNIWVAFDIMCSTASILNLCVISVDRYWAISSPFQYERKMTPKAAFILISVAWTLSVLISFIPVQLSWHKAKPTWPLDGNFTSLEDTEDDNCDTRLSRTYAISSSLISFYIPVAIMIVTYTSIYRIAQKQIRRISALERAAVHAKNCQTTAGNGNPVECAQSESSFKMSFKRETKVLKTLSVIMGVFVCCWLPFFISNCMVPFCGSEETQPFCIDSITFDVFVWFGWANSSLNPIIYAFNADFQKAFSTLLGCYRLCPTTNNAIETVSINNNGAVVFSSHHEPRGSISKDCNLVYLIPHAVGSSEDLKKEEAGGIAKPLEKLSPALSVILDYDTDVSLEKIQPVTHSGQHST
Method in brief: (§1)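 Rat brain receptor binding with the stated radioligands. IC50 obtained by nonlinear regression from four to five concentrations. [3H]flupenthixol and [3H]N-propylnorapomorphine values come from four independent determinations each, and the [3H]haloperidol value from two experiments. Remaining ligands were determined once.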

Rattus norvegicus [5] = experiment: Compound tested for its effective dose to inhibit rat locomotor activity after sc administration of the compound.; type: functional
Method in brief: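 Rats dosed sc, with locomotor activity recorded for 30 min immediately after dosing. ED50 generated from four to five doses using 5–12 animals per dose, reported with ±95% confidence limits.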

Rattus norvegicus [6] = experiment: Compound tested for % inhibition of DA neuronal firing at an intraperitoneal dose of 2.5 mg/kg.; type: functional; details: ip
Dopamine receptor [7] = experiment: Compound was tested for its inhibitory effect on the binding profile in Dopamine receptor using [3H]N-propylnorapomorphine in rat brain.; type: tissue-based; method in brief: as §1
Rattus norvegicus [8] = experiment: Compound tested for its effect on reversal of 6-OHDA induced depression in rats after sc administration.; type: functional
Method in brief: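 Rats lesioned at least 1 month earlier with 6-OHDA (20 μg icv) plus pargyline (50 mg/kg ip) and desipramine (25 mg/kg ip), giving about 90% brain DA depletion. Drug given sc, then locomotor activity recorded for 30 min from dosing. ED200 estimated from three or four doses, six rats per dose.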

[9] = Compound was tested for its inhibition of Sidman avoidance after peroral administration in Squirrel monkeys.; type: functional; details: po
Method in brief: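 Sidman avoidance in mature squirrel monkeys, oral dosing. ED50 ± SEM generated from three doses, four animals per dose.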

[10] = molecular target: T1, Adrenergic receptor alpha-2 (Rattus norvegicus, UniProt P22086+P19328+P22909); experiment: Compound was tested for its inhibitory effect on the binding profile in Alpha-2 adrenergic receptor using [3H]p-aminoclonidine in rat brain.; type: tissue-based; method in brief: as §1
T1 sequence (P22086 whole entry): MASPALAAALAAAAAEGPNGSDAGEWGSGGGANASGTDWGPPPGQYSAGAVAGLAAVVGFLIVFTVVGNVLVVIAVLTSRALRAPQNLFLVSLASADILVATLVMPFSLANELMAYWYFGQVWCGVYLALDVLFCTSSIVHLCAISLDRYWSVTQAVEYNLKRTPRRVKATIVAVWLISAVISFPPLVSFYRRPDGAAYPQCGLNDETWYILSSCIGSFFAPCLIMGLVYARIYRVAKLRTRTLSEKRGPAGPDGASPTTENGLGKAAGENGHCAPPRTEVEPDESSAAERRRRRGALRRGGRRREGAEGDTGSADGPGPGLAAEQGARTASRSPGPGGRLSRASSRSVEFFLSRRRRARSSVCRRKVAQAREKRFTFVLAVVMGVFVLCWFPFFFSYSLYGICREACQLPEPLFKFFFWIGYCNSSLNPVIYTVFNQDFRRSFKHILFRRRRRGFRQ
T1 sequence (P19328 whole entry): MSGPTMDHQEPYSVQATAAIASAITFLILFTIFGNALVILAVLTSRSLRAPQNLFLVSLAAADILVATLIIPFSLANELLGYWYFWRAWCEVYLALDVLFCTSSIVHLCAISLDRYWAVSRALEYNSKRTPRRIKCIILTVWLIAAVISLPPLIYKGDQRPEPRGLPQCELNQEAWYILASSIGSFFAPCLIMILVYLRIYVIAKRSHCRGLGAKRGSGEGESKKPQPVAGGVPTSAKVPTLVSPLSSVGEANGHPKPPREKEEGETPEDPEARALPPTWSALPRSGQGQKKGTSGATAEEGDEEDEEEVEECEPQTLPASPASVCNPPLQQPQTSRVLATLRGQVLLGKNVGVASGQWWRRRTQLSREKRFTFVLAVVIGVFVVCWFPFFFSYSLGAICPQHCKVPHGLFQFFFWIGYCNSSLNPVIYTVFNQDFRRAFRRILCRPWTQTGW
T1 sequence (P22909 whole entry): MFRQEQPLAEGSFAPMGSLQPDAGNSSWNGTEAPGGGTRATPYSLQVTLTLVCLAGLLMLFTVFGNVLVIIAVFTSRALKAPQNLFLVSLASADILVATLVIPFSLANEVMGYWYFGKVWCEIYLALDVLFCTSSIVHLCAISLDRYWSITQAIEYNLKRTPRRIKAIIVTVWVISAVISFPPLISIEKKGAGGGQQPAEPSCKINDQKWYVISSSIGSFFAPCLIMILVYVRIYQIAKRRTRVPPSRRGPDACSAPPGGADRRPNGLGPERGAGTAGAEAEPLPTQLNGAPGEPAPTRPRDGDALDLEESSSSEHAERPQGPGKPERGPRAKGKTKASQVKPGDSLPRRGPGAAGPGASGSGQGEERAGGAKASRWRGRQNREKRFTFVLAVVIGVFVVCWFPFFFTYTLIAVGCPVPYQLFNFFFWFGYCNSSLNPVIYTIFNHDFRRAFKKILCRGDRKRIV

Rattus norvegicus [11] = experiment: Compound tested for % reversal of DOPA accumulation at an intraperitoneal dose of 30 mg/kg.; type: functional
Method in brief: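 Rats dosed 1 h before sacrifice, with GBL (750 mg/kg ip) at 30 min and NSD 1015 (100 mg/kg ip) at 25 min before sacrifice. Striatal DOPA measured by HPLC with electrochemical detection. Value is percent reversal of the GBL-induced DOPA rise.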

Rattus norvegicus [12] = experiment: Effect on DOPA accumulation level at an intraperitoneal dose of 30 mg/kg in rat.; type: functional
[13] = molecular target: Serotonin 2 (5-HT2) receptor (Rattus norvegicus, UniProt P30994+P08909+P14842); experiment: Compound was tested for its inhibitory effect on the binding profile in 5-hydroxytryptamine 2 receptor using [3H]spiroperidol in rat brain.; type: tissue-based; method in brief: as §1
D(2) dopamine receptor = D(2) dopamine receptor (Rattus norvegicus, UniProt P61169); experiment: Compound was tested for its inhibitory effect on the binding profile in Dopamine receptor D2 using [3H]haloperidol in rat brain.; type: tissue-based; method in brief: as §1
D(2) dopamine receptor, sequence (P61169 whole entry): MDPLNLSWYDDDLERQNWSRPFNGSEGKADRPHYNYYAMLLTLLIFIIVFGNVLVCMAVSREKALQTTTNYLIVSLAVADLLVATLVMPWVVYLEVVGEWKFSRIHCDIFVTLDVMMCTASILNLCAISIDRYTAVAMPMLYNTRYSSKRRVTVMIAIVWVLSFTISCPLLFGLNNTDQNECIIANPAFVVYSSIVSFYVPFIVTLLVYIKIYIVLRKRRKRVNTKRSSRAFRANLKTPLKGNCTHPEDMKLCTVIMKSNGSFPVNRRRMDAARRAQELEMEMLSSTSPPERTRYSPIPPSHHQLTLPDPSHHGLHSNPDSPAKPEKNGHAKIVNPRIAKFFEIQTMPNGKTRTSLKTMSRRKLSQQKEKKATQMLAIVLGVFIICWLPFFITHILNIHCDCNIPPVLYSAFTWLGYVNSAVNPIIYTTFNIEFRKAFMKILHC

IC50 (Dopamine receptor [1]): 1000 nM
IC50 (D(1A) dopamine receptor): 21700 nM
IC50 (Dopamine receptor [7]): 59 nM
IC50 [10]: 2600 nM
IC50 [13]: 1000 nM
IC50 (D(2) dopamine receptor): 1080 nM
SMILES: O=c1ccoc2cc(OCCCN3CCN(c4ccccn4)CC3)ccc12
ED50 (Mus musculus): 1.3 mg/kg
Animals (Rattus norvegicus [2]): 0%
EPS [3]: 0
Animals (Rattus norvegicus [4]): 0%
ED50 (Rattus norvegicus [5]): 0.58 mg/kg
inhibition in vivo at 2.5 mg/kg (Rattus norvegicus [6]): 93%
ED200 (Rattus norvegicus [8]): > 5 mg/kg
ED50 [9]: 6 mg/kg
Reversal (Rattus norvegicus [11]): 100%
DOPA level (Rattus norvegicus [12]): 0.28 µg/g
